Reference: ChEMBL document CHEMBL1150415 (J Med Chem, 2008)
Values belong to the molecule of their own block, whether it stands above or below them. Calls of active or inactive are those of the source. The rule behind the calls is not given here.

What was measured:
[1] = system: MC9; assay: Inhibition of PGF2alpha production in mouse MC9 cells; format: functional, cell-based
[2] = system: Blood; assay: Inhibition of PGE2 production in human whole blood at 0.15 uM; format: functional
Summary of the method: (§1)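 Human whole blood stimulated with calcium ionophore A23187 at 30 µM. Several arachidonic acid metabolites (LTB4, PGE2, PGF2α, TXB2) and PAF production were quantified.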

[3] = Plasma concentration in collagen-induced arthritis mouse model at 100 mg/kg, po twice daily after 3 hrs; format: ADME, organism-based; parameters: dose 100 mg/kg, route oral
[4] = molecular target: Prostaglandin G/H synthase 2, cyclooxygenase-2 (Homo sapiens) (UniProt P35354); assay: Inhibition of COX2-dependent PGE2 production in IL1B stimulated human A549 cells at 0.040 uM
Chain of Prostaglandin G/H synthase 2, cyclooxygenase-2 (Homo sapiens) (P35354 whole entry, looked up): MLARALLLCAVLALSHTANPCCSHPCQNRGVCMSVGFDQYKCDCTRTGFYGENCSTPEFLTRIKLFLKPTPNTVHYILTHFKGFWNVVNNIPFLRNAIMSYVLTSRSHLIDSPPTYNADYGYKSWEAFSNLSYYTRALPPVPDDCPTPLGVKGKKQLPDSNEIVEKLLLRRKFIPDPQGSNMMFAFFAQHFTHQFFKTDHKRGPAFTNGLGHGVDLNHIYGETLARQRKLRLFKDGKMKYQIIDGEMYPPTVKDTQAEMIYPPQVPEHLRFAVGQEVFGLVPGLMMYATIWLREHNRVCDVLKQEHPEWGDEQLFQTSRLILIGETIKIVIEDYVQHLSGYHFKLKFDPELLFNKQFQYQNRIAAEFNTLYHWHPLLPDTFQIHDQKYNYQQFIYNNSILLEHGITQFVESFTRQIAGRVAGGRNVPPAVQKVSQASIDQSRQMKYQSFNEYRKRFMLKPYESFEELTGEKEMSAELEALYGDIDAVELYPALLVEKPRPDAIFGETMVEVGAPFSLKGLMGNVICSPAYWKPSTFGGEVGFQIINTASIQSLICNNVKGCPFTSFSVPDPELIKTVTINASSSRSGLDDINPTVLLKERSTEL

[5] = system: Rattus norvegicus; assay: Inhibition of PGE2 production in carrageenan-stimulated orally dosed rat air pouch model after 6 hrs; format: functional; conditions: po
Summary of the method: (§2)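 Carrageenan was injected into a preformed air pouch 2 h after oral drug. Pouch contents were removed 6 h later and PGE2 was quantified.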

[6] = Inhibition of cytosolic phospholipase A2alpha at 0.020 uM
Summary of the method: (§3)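 Isolated enzyme activity on PAPC (1-palmitoyl-2-arachidonoyl-sn-glycero-3-phosphocholine) liposome substrate.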

[7] = system: Blood; assay: Inhibition of TXB2 production in human whole blood at 0.15 uM; format: functional; summary of the method: as §1
[8] = system: Blood; assay: Inhibition of LTB4 production in human whole blood at 0.15 uM; format: functional; summary of the method: as §1
[9] = system: Rattus norvegicus; assay: Reduction in synovitis damage in Freund's adjuvant-induced arthritis Lewis rat model at 50 mg/kg, po for 11 days; format: functional, organism-based; parameters: dose 50 mg/kg
Summary of the method: (§4)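 Arthritis was induced in Lewis rats by intradermal complete Freund's adjuvant at the base of the tail. Oral treatment began on day 8, when mean clinical joint scores were 12, and continued for 11 days. Tarsal joints were taken at necropsy and lesions were scored histologically in blinded fashion.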

[10] = Plasma concentration in adjuvant-induced arthritis Lewis rat model at 25 mg/kg, po after 4 hrs; format: ADME, organism-based; parameters: dose 25 mg/kg, route oral
[11] = system: Mus musculus; assay: Plasma concentration in collagen-induced arthritis mouse model at 100 mg/kg, po twice daily after 12 to 14 hrs; format: ADME, organism-based; parameters: dose 100 mg/kg, route oral; conditions: in vivo
[12] = system: MC9; assay: Inhibition of LTB4 production in mouse MC9 cells; format: functional, cell-based
[13] = Plasma concentration in adjuvant-induced arthritis Lewis rat model at 50 mg/kg, po after 16 hrs; format: ADME, organism-based; parameters: dose 50 mg/kg, route oral
[14] = Plasma concentration in adjuvant-induced arthritis Lewis rat model at 5 mg/kg, po after 16 hrs; format: ADME, organism-based; parameters: dose 5 mg/kg, route oral
[15] = Plasma concentration in adjuvant-induced arthritis Lewis rat model at 25 mg/kg, po after 16 hrs; format: ADME, organism-based; parameters: dose 25 mg/kg, route oral
[16] = Inhibition of cytosolic phospholipase A2alpha by GLU micelle assay
Summary of the method: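 Micellar assay with 7-hydroxycoumarinyl-γ-linolenate (GLU) substrate, presenting inhibitor and substrate to the enzyme in high-lipid micelles. Each run gives the mean of duplicate assays, and values come from at least two runs.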

[17] = system: Rattus norvegicus; assay: Reduction in synovitis damage in Freund's adjuvant-induced arthritis Lewis rat model at 5 mg/kg, po for 11 days; format: functional, organism-based; parameters: dose 5 mg/kg; summary of the method: as §4
[18] = molecular target: Prostaglandin G/H synthase 2, cyclooxygenase-2 (Homo sapiens) (UniProt P35354); assay: Inhibition of COX2-dependent PGE2 production in IL1B stimulated human A549 cells at 1 uM in presence of arachidonic acid
[19] = molecular target: T1, Cytosolic phospholipase A2 gamma (Homo sapiens) (UniProt Q9UP65); assay: Inhibition of cytosolic phospholipase A2gamma at 0.5 uM; summary of the method: as §3
T1 sequence (whole entry): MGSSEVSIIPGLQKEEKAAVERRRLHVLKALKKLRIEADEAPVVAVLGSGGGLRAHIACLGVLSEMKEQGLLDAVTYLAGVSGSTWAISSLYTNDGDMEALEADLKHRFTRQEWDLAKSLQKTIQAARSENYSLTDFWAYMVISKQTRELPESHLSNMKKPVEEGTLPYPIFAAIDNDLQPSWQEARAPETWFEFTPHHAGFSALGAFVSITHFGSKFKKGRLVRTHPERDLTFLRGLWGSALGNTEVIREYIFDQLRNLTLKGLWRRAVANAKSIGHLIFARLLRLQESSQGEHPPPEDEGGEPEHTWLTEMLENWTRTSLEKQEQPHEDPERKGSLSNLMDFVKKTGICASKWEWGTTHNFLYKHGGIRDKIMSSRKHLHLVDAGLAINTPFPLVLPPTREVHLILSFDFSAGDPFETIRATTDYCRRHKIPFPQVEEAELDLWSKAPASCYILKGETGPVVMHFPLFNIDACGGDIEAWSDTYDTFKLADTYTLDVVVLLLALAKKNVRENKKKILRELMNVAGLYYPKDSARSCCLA

[20] = system: Blood; assay: Inhibition of PAF production in human whole blood at 0.15 uM; format: functional; summary of the method: as §1
[21] = system: Rattus norvegicus; assay: Inhibition of carrageenan-induced paw edema in po dosed Sprague-Dawley rat administered 2 hrs before carrageenan challenge; format: functional
[22] = system: Ovis aries; assay: Effect on late asthmatic response in Ascaris Suum antigen-induced reversible airway bronchoconstriction sheep model assessed as reduction in lung resistance at 10 mg/kg, po bid administered 2 hrs before antigen challenge measured 5 to 8 hrs after challenge; format: functional; parameters: scale not given: the % may be the effect or the level left
[23] = Inhibition of cytosolic phospholipase A2alpha
[24] = system: MC9; assay: Inhibition of PGF2apha production in arachidonic acid-stimulated mouse MC9 cells; format: functional, cell-based
[25] = system: Blood; assay: Inhibition of PGF2alpha production in human whole blood at 0.15 uM; format: functional; summary of the method: as §1
[26] = Oral bioavailability in rat; format: ADME, organism-based; conditions: in vivo
[27] = system: Rattus norvegicus; assay: Reduction in cartilage damage in Freund's adjuvant-induced arthritis Lewis rat model at 50 mg/kg, po for 11 days; format: functional, organism-based; parameters: dose 50 mg/kg; summary of the method: as §4
[28] = Plasma concentration in adjuvant-induced arthritis Lewis rat model at 5 mg/kg, po after 4 hrs; format: ADME, organism-based; parameters: dose 5 mg/kg, route oral
[29] = Plasma concentration in adjuvant-induced arthritis Lewis rat model at 50 mg/kg, po after 4 hrs; format: ADME, organism-based; parameters: dose 50 mg/kg, route oral
[30] = system: Ovis aries; assay: Inhibition of acute hyperresponsiveness in Ascaris Suum antigen-induced reversible airway bronchoconstriction sheep model assessed as reduction in lung resistance at 10 mg/kg, po bid administered and measured after 16 hrs
[31] = system: Rattus norvegicus; assay: Reduction in synovitis damage in Freund's adjuvant-induced arthritis Lewis rat model at 25 mg/kg, po for 11 days; format: functional, organism-based; parameters: dose 25 mg/kg; summary of the method: as §4
[32] = system: Rattus norvegicus; assay: Reduction in cartilage damage in Freund's adjuvant-induced arthritis Lewis rat model at 5 mg/kg, po for 11 days; format: functional, organism-based; parameters: dose 5 mg/kg; summary of the method: as §4
[33] = Inhibition of secreted phospholipase A2 at 0.5 uM
Summary of the method: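 Type II secreted PLA2 activity measured with PAPE (1-palmitoyl-2-arachidonoyl-sn-glycero-3-phosphoethanolamine) liposomes as substrate.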

[34] = molecular target: T2, Cytosolic phospholipase A2 beta (Homo sapiens) (UniProt P0C869); assay: Inhibition of cytosolic phospholipase A2beta at 0.5 uM; summary of the method: as §3
T2 sequence (whole entry): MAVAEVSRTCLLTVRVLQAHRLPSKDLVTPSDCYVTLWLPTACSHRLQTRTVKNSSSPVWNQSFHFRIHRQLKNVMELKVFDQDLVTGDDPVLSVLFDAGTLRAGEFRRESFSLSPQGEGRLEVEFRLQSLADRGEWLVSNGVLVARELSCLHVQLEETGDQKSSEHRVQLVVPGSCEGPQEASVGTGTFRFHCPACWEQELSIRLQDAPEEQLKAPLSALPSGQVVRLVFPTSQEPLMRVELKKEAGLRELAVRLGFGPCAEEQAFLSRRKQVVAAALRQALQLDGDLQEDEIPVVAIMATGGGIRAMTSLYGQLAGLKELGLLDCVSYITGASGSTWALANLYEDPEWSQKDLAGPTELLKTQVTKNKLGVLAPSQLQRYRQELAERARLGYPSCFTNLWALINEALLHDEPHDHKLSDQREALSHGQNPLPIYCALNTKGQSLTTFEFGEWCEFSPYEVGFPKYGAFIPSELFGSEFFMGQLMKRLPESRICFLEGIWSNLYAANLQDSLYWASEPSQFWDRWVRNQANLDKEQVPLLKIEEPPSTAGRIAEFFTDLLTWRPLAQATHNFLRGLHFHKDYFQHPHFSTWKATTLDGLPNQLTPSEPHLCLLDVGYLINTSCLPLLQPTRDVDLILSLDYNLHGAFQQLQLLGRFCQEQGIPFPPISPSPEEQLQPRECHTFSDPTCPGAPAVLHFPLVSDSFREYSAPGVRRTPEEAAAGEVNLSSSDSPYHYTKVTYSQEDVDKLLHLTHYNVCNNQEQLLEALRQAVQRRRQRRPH

[35] = system: Rattus norvegicus; assay: Reduction in cartilage damage in Freund's adjuvant-induced arthritis Lewis rat model at 25 mg/kg, po for 11 days; format: functional, organism-based; parameters: dose 25 mg/kg; summary of the method: as §4
[36] = system: Blood; assay: Inhibition of TXB2 production in Sprague-Dawley rat whole blood; format: functional, tissue-based
Summary of the method: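 Rat whole blood stimulated with calcium ionophore A23187 at 5 µM, with thromboxane B2 measured. Each run gives the mean of triplicate assays, and values come from at least two runs.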

[37] = Ratio of AUC in Sprague-Dawley rat at 25 mg/kg, po to IC50 for TXB2 production in Sprague-Dawley rat whole blood; format: functional
[38] = system: Rattus norvegicus; assay: Inhibition of PGE2 production in carrageenan-stimulated rat air pouch model at 5 mg/kg, po after 6 hrs; format: functional; summary of the method: as §2
[39] = Plasma concentration in collagen-induced arthritis mouse model at 100 mg/kg, po twice daily after 1.5 hrs; format: ADME, organism-based; parameters: dose 100 mg/kg, route oral

IC50 [1]: 20 nM
concentration at 3 h [3]: 7200 ng/mL
inhibition [4]: > 95%
inhibition [6]: > 90%
concentration at 4 h [10]: 1130 ng/mL
Cp [11]: 2315 ng/mL
IC50 [12]: 20 nM
concentration at 16 h [13]: 692 ng/mL
concentration at 16 h [14]: 34 ng/mL
concentration at 16 h [15]: 166 ng/mL
IC50 [16]: 40 nM
Activity [18]: inactive
Activity [19]: inactive
IC50 [23]: < 10 nM
IC50 [24]: 900 nM
bioavailability [26]: 6%
concentration at 4 h [28]: 147 ng/mL
concentration at 4 h [29]: 3600 ng/mL
Activity [33]: inactive
Activity [34]: inactive
SMILES: O=C(O)c1ccc(CCCc2c(CCNS(=O)(=O)Cc3ccc(Cl)c(Cl)c3)n(C(c3ccccc3)c3ccccc3)c3ccc(Cl)cc23)cc1 [EFIPLADIB]
inhibition at 0.15 µM [2]: 78%
ED50 [5]: 6 mg/kg
inhibition at 0.15 µM [7]: 57%
inhibition at 0.15 µM [8]: 64%
Activity [9]: Active
Activity [17]: Active
inhibition at 0.15 µM [20]: 50%
ED50 [21]: 35 mg/kg
Activity [22]: 50%
inhibition at 0.15 µM [25]: 66%
Activity [27]: Active
Activity [30]: Active
Activity [31]: Active
Activity [32]: Active
Activity [35]: Active

IC50 [36]: 160 nM
Cp [11]: 531 ng/mL
IC50 [16]: 150 nM
concentration at 1.5 h [39]: 4080 ng/mL
SMILES: O=C(O)c1ccc(OCCc2c(CCNS(=O)(=O)Cc3ccc(Cl)c(Cl)c3)n(C(c3ccccc3)c3ccccc3)c3ccc(Cl)cc23)cc1 [ECOPLADIB]
ED50 [5]: 10 mg/kg
Ratio [37]: 18 h
inhibition in vivo at 5 mg/kg [38]: < 10%
ED50 [21]: 40 mg/kg
